The values below come from ChEMBL document CHEMBL1177799 (Bioorg Med Chem Lett, 2010).

For data set [1], the target named is T1, Adenosine receptor A2b (Homo sapiens, UniProt P29275).
T1 sequence (P29275 whole entry): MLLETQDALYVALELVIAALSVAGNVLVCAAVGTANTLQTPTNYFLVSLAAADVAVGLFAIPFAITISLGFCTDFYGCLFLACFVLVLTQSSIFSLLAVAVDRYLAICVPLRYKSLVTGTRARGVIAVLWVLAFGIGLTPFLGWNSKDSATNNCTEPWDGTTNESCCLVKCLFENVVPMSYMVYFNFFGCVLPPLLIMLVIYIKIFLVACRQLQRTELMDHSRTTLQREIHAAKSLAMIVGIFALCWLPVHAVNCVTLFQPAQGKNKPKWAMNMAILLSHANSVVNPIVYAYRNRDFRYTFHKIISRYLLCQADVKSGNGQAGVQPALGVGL
Description: Displacement of [3H]ZM241385 from human adenosine A2B receptor expressed in CHO cells after 1 hr by scintillation counting. Type of data set: cell-based. The essentials:
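Whole CHO cells expressing human A2B receptor, harvested mechanically from 80% confluent flasks, frozen, then resuspended in assay buffer on assay day. Competition against [3H]ZM241385 (30 nM final), 1 h at room temperature with shaking. Harvest on 0.5% polyethyleneimine-treated filter plates, air-dried, scintillation counting.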
Background: In a radioligand displacement assay an active substance lowers the binding of a labelled ligand.

Another data set deals with Adenosine receptor A2a (Homo sapiens, UniProt P29274). Description: Displacement of [3H]-ZM241385 from human adenosine A2A receptor expressed in CHO-K1 cells after 1 hr by scintillation counting. In kind it is cell-based.
Sequence of Adenosine receptor A2a (P29274 whole entry): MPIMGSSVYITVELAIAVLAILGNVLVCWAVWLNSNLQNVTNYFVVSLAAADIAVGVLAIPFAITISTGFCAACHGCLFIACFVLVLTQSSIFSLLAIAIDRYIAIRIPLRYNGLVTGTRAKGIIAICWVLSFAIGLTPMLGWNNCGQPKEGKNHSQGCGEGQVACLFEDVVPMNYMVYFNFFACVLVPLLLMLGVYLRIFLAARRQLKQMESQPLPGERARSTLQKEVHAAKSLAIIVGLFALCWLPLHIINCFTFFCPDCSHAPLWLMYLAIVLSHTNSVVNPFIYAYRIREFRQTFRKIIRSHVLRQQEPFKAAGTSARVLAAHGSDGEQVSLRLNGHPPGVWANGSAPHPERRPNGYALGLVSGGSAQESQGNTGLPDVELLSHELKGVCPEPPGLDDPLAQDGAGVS
The target in the next data set is T2, Adenosine receptor A1 (Homo sapiens, UniProt P30542).
T2 sequence (P30542 whole entry): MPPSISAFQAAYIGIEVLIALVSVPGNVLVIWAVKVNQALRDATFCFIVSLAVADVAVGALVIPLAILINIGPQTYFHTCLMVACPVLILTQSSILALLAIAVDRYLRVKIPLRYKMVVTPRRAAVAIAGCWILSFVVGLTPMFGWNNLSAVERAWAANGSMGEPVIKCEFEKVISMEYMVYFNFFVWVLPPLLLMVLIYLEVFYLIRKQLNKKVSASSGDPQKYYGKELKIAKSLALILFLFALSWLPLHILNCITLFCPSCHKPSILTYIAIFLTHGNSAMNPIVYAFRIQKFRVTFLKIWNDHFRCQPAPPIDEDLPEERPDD
Description: Displacement of [3H]-DPCPX from human adenosine A1 receptor expressed in CHO-K1 cells after 1 hr by scintillation counting. In kind it is cell-based. The essentials: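 Commercial human A1 membranes (10 µg/well) in HEPES 50 mM, NaCl 100 mM, MgCl2 1 mM buffer; competition against [3H]-DPCPX (4.8 nM final), 1 h at room temperature with orbital shaking. Filtration harvest on polyethyleneimine-treated (0.5%) glass-fibre plates, air-dried, scintillation counting.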

The target of data set [2] is T1, Adenosine receptor A2b. Description: Antagonist activity at human adenosine A2B receptor expressed in CHO cells assessed as inhibition of adenosine-induced cAMP production. Type of data set: functional, cell-based. In short, it runs like this: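 CHO cells stably transfected with human A2B receptor, grown overnight as monolayer (7500 cells/well), washed with Krebs buffer, then exposed to compounds in Krebs buffer (final DMSO 1.1%) for 20–25 min. Wells emptied, cells lysed and cAMP measured with an enzyme-fragment complementation cAMP kit for adherent cells.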
(In general: Cyclic AMP is a second messenger, typically raised through Gs and lowered through Gi signalling.)

Data set [3] is described as follows: Half life in Han Wistar rat at 50 mg/kg, po up to 24 hrs by LC-MS analysis. Type of data set: ADME, organism-based. Set-up: dose 50 mg/kg, route oral. To be noted: in vivo. In short, it runs like this:
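Male Han Wistar rats (n = 4 per route): iv 2.5 mg/kg via tail vein in DMA/PEG 400/40% HPBCD/H2O, or po 50 mg/kg in Capmul PG8 by intubation tube. Plasma sampled up to 24 h after dosing, drug levels measured by LC–MS.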

Data set [4] in a line: Extrapolated AUC in Han Wistar rat at 2.5 mg/kg, iv up to 24 hrs by LC-MS analysis. In kind it is ADME, organism-based. The arrangement: time < 24 hr, dose 2.5 mg/kg, route intravenous. To be noted: in vivo.
Data set [5] in a line: Cmax in Han Wistar rat at 50 mg/kg, po up to 24 hrs by LC-MS analysis. In kind it is ADME, organism-based. Set-up: dose 50 mg/kg, route oral. To be noted: in vivo.
The nature of data set [6]: Volume of distribution in Han Wistar rat at 2.5 mg/kg, iv up to 24 hrs by LC-MS analysis. Type of data set: ADME, organism-based. Set-up: dose 2.5 mg/kg, route intravenous. To be noted: in vivo. In short, it runs like this:
(§1)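 Male Han Wistar rats (n = 4) received a single 2.5 mg/kg intravenous tail-vein injection in DMA/PEG 400/40% HPBCD/H₂O. Plasma was sampled up to 24 h after dosing, and plasma drug levels were measured by LC–MS to derive the PK parameters.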

Another data set deals with T3, Adenosine receptor A3 (Homo sapiens, UniProt P0DMS8).
T3 sequence (P0DMS8 whole entry): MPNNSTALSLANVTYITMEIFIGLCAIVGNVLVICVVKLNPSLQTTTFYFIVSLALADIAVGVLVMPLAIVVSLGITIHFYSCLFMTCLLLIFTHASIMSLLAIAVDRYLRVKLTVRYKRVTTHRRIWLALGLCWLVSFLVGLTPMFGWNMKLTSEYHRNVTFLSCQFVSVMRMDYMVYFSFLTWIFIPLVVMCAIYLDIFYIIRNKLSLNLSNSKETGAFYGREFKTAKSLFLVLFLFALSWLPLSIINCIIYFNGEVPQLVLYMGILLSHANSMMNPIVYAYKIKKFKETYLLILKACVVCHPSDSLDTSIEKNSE
Description: Binding affinity to adenosine A3 receptor.

Data set [7] in a line: Clearance in Han Wistar rat at 2.5 mg/kg, iv up to 24 hrs by LC-MS analysis. In kind it is ADME, organism-based. The arrangement: dose 2.5 mg/kg, route intravenous. To be noted: in vivo. The essentials:
as §1

Data set [8] can be described thus: Extrapolated AUC in Han Wistar rat at 50 mg/kg, po up to 24 hrs by LC-MS analysis. The arrangement: time < 24 hr, dose 50 mg/kg, route oral. To be noted: in vivo. In kind it is ADME, organism-based.

As to `CCN(C(C)=O)c1ccc(OC)c2nc(NC(=O)c3ccc(C#N)cc3)sc12`, the Ki on Adenosine receptor A2b [1] was 10 nM; at Adenosine receptor A2a it was 50 nM; on Adenosine receptor A1, 71 nM. Also, the IC50 at Adenosine receptor A2b [2] came out at 28 nM.
In the same order, the values of `CCN(C(C)=O)c1ccc(OC)c2nc(NC(=O)c3ccc(S(C)(=O)=O)cc3)sc12` are 19 nM, 92 nM, 390 nM and 36 nM.
In the same order, the values of `CCN(C(C)=O)c1ccc(OC)c2nc(NC(=O)c3ccc(C(=O)N4CCOCC4)cc3)sc12` are 7 nM, 76 nM, 160 nM and 21 nM.
For `CCN(C(C)=O)c1ccc(OC)c2nc(NC(=O)c3ccc(C(=O)N4CCCCC4)cc3)sc12` the same measures were 4 nM, 100 nM, 300 nM and 16 nM.
With `CCN(C(C)=O)c1ccc(OC)c2nc(NC(=O)c3ccc(-n4cccn4)cc3)sc12`, the figures for the Ki at Adenosine receptor A2b [1], at Adenosine receptor A2a and at Adenosine receptor A1 were 18 nM, 66 nM and 78 nM, respectively. The IC50 at Adenosine receptor A2b [2] worked out at 21 nM.
In the same order, the values of `CCN(C(C)=O)c1ccc(OC)c2nc(NC(=O)c3ccc(NS(C)(=O)=O)cc3)sc12` are 22 nM, 46 nM, 110 nM and 37 nM.
Take `CCN(C(C)=O)c1ccc(OC)c2nc(NC(=O)c3ccnn3C)sc12`: the Ki came out at 8 nM at Adenosine receptor A2b [1], 51 nM on Adenosine receptor A2a, 80 nM on Adenosine receptor A3 and 100 nM on Adenosine receptor A1. Moreover, the half-life in [3] is 2.1 h. The results for the AUC at 24 h in data set [4] and in data set [8] were 929 ng·h/mL and 74400 ng·h/mL, respectively. In data set [5], the highest level (Cmax) was 7420 ng/mL. In addition, in data set [6], the Vd worked out at 3 L/kg. Besides, the IC50 on Adenosine receptor A2b [2] is 21 nM. This compound also had a clearance in data set [7] of 46 mL/min/kg.
Take `CCN(C(C)=O)c1ccc(OC)c2nc(NC(=O)c3ccc(C(=O)N4CCN(C)CC4)cc3)sc12`: the Ki at Adenosine receptor A2b [1] worked out at 18 nM; at Adenosine receptor A2a it was 89 nM; at Adenosine receptor A1 it was 120 nM. The IC50 at Adenosine receptor A2b [2] is 38 nM.
In the same order, the values of `CCN(C(C)=O)c1ccc(OC)c2nc(NC(=O)c3cnn(Cc4cccc(C(F)(F)F)c4)c3)sc12` are 4 nM, 3 nM, 6 nM and 6 nM.
In the same order, the values of `CCN(C(C)=O)c1ccc(OC)c2nc(NC(=O)c3cnn(Cc4cccc(F)c4)c3)sc12` are 6 nM, 3 nM, 9 nM and 12 nM.
For `CCN(C(C)=O)c1ccc(OC)c2nc(NC(=O)c3ccc(-n4cnnn4)cc3)sc12` the same measures were 23 nM, 80 nM, 130 nM and 28 nM.
Take `CCN(C(C)=O)c1ccc(OC)c2nc(NC(=O)c3ccc(C(=O)OC)cc3)sc12`: the results for the Ki at Adenosine receptor A2b [1], at Adenosine receptor A2a and on Adenosine receptor A1 were 15 nM, 170 nM and 185 nM, respectively. Moreover, the IC50 at Adenosine receptor A2b [2] was 35 nM.
In the same order, the values of `CCN(C(C)=O)c1ccc(OC)c2nc(NC(=O)c3ccc(-n4ccnc4)cc3)sc12` are 8 nM, 77 nM, 150 nM and 19 nM.
As for `CCN(C(C)=O)c1ccc(OC)c2nc(NC(=O)c3ccc(CN4CCCC4=O)cc3)sc12`, the results for the Ki on Adenosine receptor A2b [1], on Adenosine receptor A2a and at Adenosine receptor A1 were 14 nM, 27 nM and 400 nM, respectively. Moreover, the IC50 at Adenosine receptor A2b [2] stood at 28 nM.
For `CCN(C(C)=O)c1ccc(OC)c2nc(NC(=O)c3ccc(CN(C)S(C)(=O)=O)cc3)sc12` the same measures were 4 nM, 71 nM, 410 nM and 19 nM.
In the same order, the values of `CCN(C(C)=O)c1ccc(OC)c2nc(NC(=O)c3ccc(C(=O)N(C)CCOC)cc3)sc12` are 13 nM, 26 nM, 180 nM and 13 nM.

As usually defined, the Ki is the dissociation constant of the complex between target and ligand, obtained from inhibition or displacement. Higher therefore signals lower affinity. A word on the IC50: it is the concentration needed to halve the response being measured. What is called half-life is the time in which the quantity being followed falls by half. Lower therefore signals fast loss. One may read the AUC as the area under the concentration-time curve, a measure of exposure. For orientation: Cmax means the peak of the concentration-time curve. One may read the Vd as the apparent volume that relates the amount in the body to the concentration in plasma or blood. Low values mean little distribution into tissue, high ones wide distribution into tissue. By clearance is commonly meant the rate of elimination divided by the concentration.
